Test results taken from article PMC4561207 (Child's nervous system : ChNS : official journal of the …, 2015).

Test: Adverse events regardless of attribution
Type: in vivo, human
Procedure, shortened: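 Children with recurrent/refractory CNS tumours took oral drug once daily, continuously, in 28-day cycles. Dosing was stratified by EIACD use, with start/escalation levels 20–40 mg/m² (no EIACD) or 15–32 mg/m² (EIACD). Monitoring included weekly exam, serum chemistries, CBC and urine protein for 8 weeks, and TSH before each cycle. Events other than hypertension were graded by CTCAE v3, later v4.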

COc1cc2c(Oc3ccc4[nH]c(C)cc4c3F)ncnc2cc1OCCCN1CCCC1 [cediranib, Cediranib]
Abdominal pain, events (patients) (grade 1 AE): 5(5)
Acidosis, events (patients) (grade 1 AE): 7(5)
Alanine aminotransferase increased, events (patients) (grade 1 AE): 44(25)
Alkaline phosphatase increased, events (patients) (grade 1 AE): 4(3)
Anal mucositis, events (patients) (grade 1 AE): 1(1)
Anal pain, events (patients) (grade 1 AE): 1(1)
Anemia, events (patients) (grade 1 AE): 4(4)
Anorexia, events (patients) (grade 1 AE): 9(9)
Aspartate aminotransferase increased, events (patients) (grade 1 AE): 38(20)
Back pain, events (patients) (grade 1 AE): 4(3)
Blood bilirubin increased, events (patients) (grade 1 AE): 17(10)
Bone pain, events (patients) (grade 1 AE): 1(1)
Cardiac troponin I increased, events (patients) (grade 1 AE): 1(1)
Chest wall pain, events (patients) (grade 1 AE): 1(1)
Cholesterol high, events (patients) (grade 1 AE): 1(1)
Chronic kidney disease, events (patients) (grade 1 AE): 1(1)
Constipation, events (patients) (grade 1 AE): 7(4)
Cough, events (patients) (grade 1 AE): 4(4)
Creatinine increased, events (patients) (grade 1 AE): 3(2)
Dehydration, events (patients) (grade 1 AE): 2(2)
Depression, events (patients) (grade 1 AE): 3(3)
Diarrhea, events (patients) (grade 1 AE): 44(30)
Dizziness, events (patients) (grade 1 AE): 3(3)
Dry mouth, events (patients) (grade 1 AE): 1(1)
Dry skin, events (patients) (grade 1 AE): 1(1)
Dyspepsia, events (patients) (grade 1 AE): 3(3)
Edema face, events (patients) (grade 1 AE): 1(1)
Edema limbs, events (patients) (grade 1 AE): 2(2)
Endocrine disorders - Other, specify, events (patients) (grade 1 AE): 1(1)
Epistaxis, events (patients) (grade 1 AE): 6(5)
Eye disorders - Other, specify, events (patients) (grade 1 AE): 1(1)
Fatigue, events (patients) (grade 1 AE): 11(10)
Fecal incontinence, events (patients) (grade 1 AE): 2(2)
Fever, events (patients) (grade 1 AE): 2(2)
GGT increased, events (patients) (grade 1 AE): 1(1)
Gastritis, events (patients) (grade 1 AE): 2(2)
Gastrointestinal disorders - Other, specify, events (patients) (grade 1 AE): 1(1)
Headache, events (patients) (grade 1 AE): 21(12)
Hematuria, events (patients) (grade 1 AE): 5(3)
Hemoglobin increased, events (patients) (grade 1 AE): 11(6)
Hoarseness, events (patients) (grade 1 AE): 1(1)
Hypercalcemia, events (patients) (grade 1 AE): 6(3)
Hyperglycemia, events (patients) (grade 1 AE): 19(14)
Hyperkalemia, events (patients) (grade 1 AE): 3(3)
Hypermagnesemia, events (patients) (grade 1 AE): 14(9)
Hypernatremia, events (patients) (grade 1 AE): 8(5)
Hypertension, events (patients) (grade 1 AE): 21(14)
Hyperthyroidism, events (patients) (grade 1 AE): 2(2)
Hypoalbuminemia, events (patients) (grade 1 AE): 25(16)
Hypocalcemia, events (patients) (grade 1 AE): 23(14)
Hypoglycemia, events (patients) (grade 1 AE): 5(5)
Hypokalemia, events (patients) (grade 1 AE): 20(16)
Hypomagnesemia, events (patients) (grade 1 AE): 8(6)
Hyponatremia, events (patients) (grade 1 AE): 23(12)
Hypophosphatemia, events (patients) (grade 1 AE): 15(12)
Hypothyroidism, events (patients) (grade 1 AE): 10(10)
INR increased, events (patients) (grade 1 AE): 1(1)
Investigations - Other, specify, events (patients) (grade 1 AE): 2(2)
Joint effusion, events (patients) (grade 1 AE): 1(1)
Leukoencephalopathy, events (patients) (grade 1 AE): 1(1)
Lymphocyte count decreased, events (patients) (grade 1 AE): 13(10)
Malaise, events (patients) (grade 1 AE): 3(1)
Mucositis oral, events (patients) (grade 1 AE): 1(1)
Myalgia, events (patients) (grade 1 AE): 1(1)
Nausea, events (patients) (grade 1 AE): 18(13)
Nervous system disorders - Other, specify, events (patients) (grade 1 AE): 2(2)
Neutrophil count decreased, events (patients) (grade 1 AE): 13(8)
Non-cardiac chest pain, events (patients) (grade 1 AE): 2(2)
Oral pain, events (patients) (grade 1 AE): 2(2)
Pain in extremity, events (patients) (grade 1 AE): 6(5)
Pain, events (patients) (grade 1 AE): 3(3)
Palmar-plantar erythrodysesthesia syndrome, events (patients) (grade 1 AE): 4(4)
Platelet count decreased, events (patients) (grade 1 AE): 23(17)
Proteinuria, events (patients) (grade 1 AE): 22(14)
Rash acneiform, events (patients) (grade 1 AE): 2(2)
Rash maculo-papular, events (patients) (grade 1 AE): 6(5)
Rectal pain, events (patients) (grade 1 AE): 1(1)
Renal and urinary disorders - Other, specify, events (patients) (grade 1 AE): 1(1)
Respiratory, thoracic and mediastinal disorders - Other, specify, events (patients) (grade 1 AE): 1(1)
Serum amylase increased, events (patients) (grade 1 AE): 1(1)
Skin and subcutaneous tissue disorders - Other, specify, events (patients) (grade 1 AE): 1(1)
Stomach pain, events (patients) (grade 1 AE): 3(3)
Urinary frequency, events (patients) (grade 1 AE): 2(2)
Urinary retention, events (patients) (grade 1 AE): 2(2)
Vascular disorders - Other, specify, events (patients) (grade 1 AE): 2(2)
Voice alteration, events (patients) (grade 1 AE): 2(2)
Vomiting, events (patients) (grade 1 AE): 33(19)
Weight loss, events (patients) (grade 1 AE): 2(2)
White blood cell decreased, events (patients) (grade 1 AE): 17(14)
Abdominal pain, events (patients) (grade 2 AE): 5(5)
Alanine aminotransferase increased, events (patients) (grade 2 AE): 18(10)
Anemia, events (patients) (grade 2 AE): 1(1)
Anorexia, events (patients) (grade 2 AE): 6(6)
Arthralgia, events (patients) (grade 2 AE): 1(1)
Aspartate aminotransferase increased, events (patients) (grade 2 AE): 4(4)
Back pain, events (patients) (grade 2 AE): 1(1)
Blood bilirubin increased, events (patients) (grade 2 AE): 1(1)
Bone pain, events (patients) (grade 2 AE): 2(2)
Confusion, events (patients) (grade 2 AE): 1(1)
Constipation, events (patients) (grade 2 AE): 2(2)
Cough, events (patients) (grade 2 AE): 1(1)
Creatinine increased, events (patients) (grade 2 AE): 2(2)
Dehydration, events (patients) (grade 2 AE): 2(2)
Diarrhea, events (patients) (grade 2 AE): 16(11)
Dizziness, events (patients) (grade 2 AE): 2(1)
Dyspepsia, events (patients) (grade 2 AE): 1(1)
Dysphasia, events (patients) (grade 2 AE): 1(1)
Endocrine disorders - Other, specify, events (patients) (grade 2 AE): 1(1)
Fatigue, events (patients) (grade 2 AE): 10(10)
Fever, events (patients) (grade 2 AE): 1(1)
Flushing, events (patients) (grade 2 AE): 3(1)
Gastrointestinal disorders - Other, specify, events (patients) (grade 2 AE): 1(1)
Headache, events (patients) (grade 2 AE): 10(7)
Hemoglobin increased, events (patients) (grade 2 AE): 1(1)
Hydrocephalus, events (patients) (grade 2 AE): 2(2)
Hyperglycemia, events (patients) (grade 2 AE): 3(3)
Hypernatremia, events (patients) (grade 2 AE): 4(1)
Hypertension, events (patients) (grade 2 AE): 28(28)
Hypoalbuminemia, events (patients) (grade 2 AE): 9(7)
Hypocalcemia, events (patients) (grade 2 AE): 3(3)
Hypoglycemia, events (patients) (grade 2 AE): 1(1)
Hypomagnesemia, events (patients) (grade 2 AE): 1(1)
Hypophosphatemia, events (patients) (grade 2 AE): 6(4)
Hypothyroidism, events (patients) (grade 2 AE): 10(10)
Hypoxia, events (patients) (grade 2 AE): 1(1)
Intracranial hemorrhage, events (patients) (grade 2 AE): 4(4)
Lipase increased, events (patients) (grade 2 AE): 1(1)
Lymphocyte count decreased, events (patients) (grade 2 AE): 12(8)
Mucositis oral, events (patients) (grade 2 AE): 2(2)
Myalgia, events (patients) (grade 2 AE): 2(2)
Nausea, events (patients) (grade 2 AE): 4(4)
Nervous system disorders - Other, specify, events (patients) (grade 2 AE): 1(1)
Neutrophil count decreased, events (patients) (grade 2 AE): 8(5)
Non-cardiac chest pain, events (patients) (grade 2 AE): 1(1)
Pain in extremity, events (patients) (grade 2 AE): 3(3)
Pain, events (patients) (grade 2 AE): 1(1)
Palmar-plantar erythrodysesthesia syndrome, events (patients) (grade 2 AE): 10(7)
Pericardial effusion, events (patients) (grade 2 AE): 1(1)
Peripheral motor neuropathy, events (patients) (grade 2 AE): 2(2)
Platelet count decreased, events (patients) (grade 2 AE): 3(3)
Pleural effusion, events (patients) (grade 2 AE): 1(1)
Proteinuria, events (patients) (grade 2 AE): 15(14)
Respiratory, thoracic and mediastinal disorders - Other, specify, events (patients) (grade 2 AE): 1(1)
Reversible posterior leukoencephalopathy syndrome, events (patients) (grade 2 AE): 1(1)
Seizure, events (patients) (grade 2 AE): 3(3)
Skin and subcutaneous tissue disorders - Other, specify, events (patients) (grade 2 AE): 1(1)
Skin ulceration, events (patients) (grade 2 AE): 2(2)
Urinary retention, events (patients) (grade 2 AE): 1(1)
Vomiting, events (patients) (grade 2 AE): 6(6)
Weight loss, events (patients) (grade 2 AE): 2(2)
White blood cell decreased, events (patients) (grade 2 AE): 5(3)
Abdominal pain, events (patients) (grade 3 AE): 1(1)
Alanine aminotransferase increased, events (patients) (grade 3 AE): 7(6)
